Here are results for twelve compounds from ChEMBL document CHEMBL1157181, “Novel antioxidant agents deriving from molecular combination of Vitamin C and NO-donor moieties” (Bioorg Med Chem, 2008).

The term logD denotes the decadic logarithm of the distribution of all forms, ionised or not, between an organic phase and buffer at a given pH. Read a high logD as higher lipophilicity. The pKa is the negative logarithm of the acid dissociation constant. A low value points to a stronger acid or weaker base. As a reminder, the EC50 is the concentration that produces a half-maximal response. One may read the IC50 as the concentration that gives 50% inhibition.

Calls of active or inactive are those of the source. The rule behind the calls is not given here. Some results are limits rather than exact numbers.

A short description of data set [1]: Distribution coefficient, log D at pH 1.0 after 4 hrs by shake flask method. Type of data set: physicochemical. The following applies: octanol/water. The essentials: (§1)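 Shake-flask n-octanol/buffer partition at room temperature, pH 1.0 (HCl) or pH 7.4 (phosphate), ionic strength 0.15 M KCl. Phases are presaturated by shaking for 4 h. Solute is about 0.1 mM in the aqueous phase, shaken about 20 min and centrifuged. Aqueous concentration is read by UV at λmax, with at least seven log D values per compound.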

Data set [2] is described as follows: Dissociation constant, pKa of the compound. Type of data set: physicochemical. The essentials:
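Potentiometric titration, at least four runs per compound, of about 1 mM aqueous solutions with ionic strength 0.15 M (KCl). Solutions acidified to pH 1.8 with 0.5 N HCl, then titrated with standardised 0.5 N KOH to pH 10.5, under argon at 25.0 ± 0.1 °C. For poorly soluble compounds, at least five titrations in 15-50 wt% methanol, extrapolated to zero cosolvent (Yasuda-Shedlovsky).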

Data set [3] can be described thus: Distribution coefficient, log D at pH 7.4 after 4 hrs. Type of data set: physicochemical. To be noted: octanol/water. The procedure, abridged: as §1
In data set [4] the test system is Hepatocyte. Put plainly: Antioxidant activity Wistar rat hepatocyte membrane assessed as Fe(3+)-ADP/NADPH-induced lipid peroxidation at 1 mM by TBA assay. Format: functional, cell-based. The essentials: (§2)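 Microsomes from male Wistar rat liver (180–200 g) in Tris-HCl/KCl pH 7.4 (2 mg protein/mL) with ADP 1 mM and FeCl3 50 μM, plus compound in DMSO (≤5%). Peroxidation started with NADPH 0.4 mM at 37 °C and sampled to 30 min. TBARS read at 543 nm against an MDA standard. Inhibition is taken from the 30-min plateau, with IC50 by nonlinear regression.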

Data set [5] deals with Aorta. Put plainly: Vasorelaxation activity in Wistar rat thoracic aorta assessed as inhibition of L-phenylephrine-induced contraction in presence of 1 uM 1H-[1,2,4]oxadiazolo[4,3-a]quinoxalin-1-one. Format: functional, tissue-based. The procedure, abridged:
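Denuded Wistar rat aortic strips with 1 μM ODQ added to the bath 5 min before contraction with 1 μM L-phenylephrine. Cumulative relaxant concentrations are added at plateau, and EC50 is given ± SEM (μM).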

The nature of data set [6]: Distribution coefficient, log D at pH 7.4 after 4 hrs by shake flask method. To be noted: octanol/water. Format: physicochemical. The procedure, abridged: as §1
For data set [7], the system named is Hepatocyte. Put plainly: Antioxidant activity Wistar rat hepatocyte membrane assessed as Fe(3+)-ADP/NADPH-induced lipid peroxidation by TBA assay. Type of data set: functional, cell-based. The essentials: as §2
Data set [8] deals with Aorta. As to the kind of experiment: Vasorelaxation activity in Wistar rat thoracic aorta assessed as inhibition of L-phenylephrine-induced contraction. Format: functional, tissue-based. The procedure, abridged: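 Endothelium-denuded thoracic aorta strips from male Wistar rats (180–200 g) equilibrated 120 min and contracted with 1 μM L-phenylephrine. At plateau, cumulative concentrations of the test agent are added. EC50 is given ± SEM (μM).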

For data set [9], the system named is Hepatocyte. As to the kind of experiment: Antioxidant activity Wistar rat hepatocyte membrane assessed as Fe(3+)-ADP/NADPH-induced lipid peroxidation at 50 uM by TBA assay. Type of data set: functional. The essentials:
as §2

`O=C1OC(C(O)CO)C(O)=C1OCCCO[N+](=O)[O-]` (configuration not stated): the logD at 4 h was -0.26 in [1] and less than -2 in data set [3]. The pKa in [2] was determined as 3.19. The result with Hepatocyte [4] was inactive.
Turning to `O=C1OC(C(O)CO)C(OCCCOc2no[n+]([O-])c2S(=O)(=O)c2ccccc2)=C1O` (configuration not stated), the logD at 4 h stood at 1.18 in data set [1] and 0.98 in data set [6]. For the same compound, the pKa in [2] amounted to 7.62. For the same compound, the EC50 worked out at 7 µM in the data set with Aorta [5] and 0.034 µM in the data set with Aorta [8]. In addition, the 50% inhibitory concentration (IC50) in the data set with Hepatocyte [7] is 80 µM.
Take `O=C1OC(C(O)CO)C(OCCCCCCO[N+](=O)[O-])=C1O` (configuration not stated): the pH-dependent lipophilicity (logD) at 4 h in [1] is 0.86; in data set [6], 0.76. The pKa in data set [2] was found to be 7.6. Moreover, the results for the EC50 with Aorta [5] and with Aorta [8] were more than 100 µM and 2.1 µM, respectively. In addition, in the data set on Hepatocyte [7], the IC50 amounted to 80 µM.
For the compound `O=C1OC(C(O)CO)C(O)=C1OCCCOc1no[n+]([O-])c1-c1ccccc1` (configuration not stated), the values for the pH-dependent lipophilicity (logD) at 4 h in data set [1] and in [6] were 1.71 and -1.35, respectively. The compound further had a pKa in data set [2] of 3.44. The EC50 in the data set with Aorta [5] is more than 100 µM; in the data set on Aorta [8], 32 µM. Also, the IC50 in the data set on Hepatocyte [7] came to 392 µM.
For `COC1=C(O)[C@@H]([C@@H](O)CO)OC1=O`, the figures for the logD at 4 h in data set [1] and in [3] were -1.44 and less than -2, respectively. Also, in [2], the pKa stood at 3.23. The result in the data set on Hepatocyte [4] was inactive.
For the compound `O=C1OC(C(O)CO)C(OCCCOc2no[n+]([O-])c2-c2ccccc2)=C1O` (configuration not stated), the logD at 4 h was determined as 1.53 in [1] and 1.13 in [6]. The compound also displayed a pKa in [2] of 7.6. Further, the EC50 in the data set on Aorta [5] amounted to 80.9 µM; in the data set on Aorta [8], 3.8 µM. Further, the IC50 in the data set on Hepatocyte [7] came out at 17 µM.
`O=C1O[C@H]([C@@H](O)CO)C(O)=C1O` [ASCORBIC ACID] registered a logD at 4 h in data set [1] of -1.65. Besides, in the data set on Hepatocyte [9], the Activity stood at 77%.
Consider `O=C1OC(C(O)CO)C(OCCCO[N+](=O)[O-])=C1O` (configuration not stated), for which the logD at 4 h in data set [1] was -0.48; in data set [6], -0.55. In data set [2], this compound showed a pKa of 7.55. Moreover, the EC50 is more than 100 µM in the data set with Aorta [5] and 55 µM in the data set on Aorta [8]. Moreover, in the data set on Hepatocyte [7], the IC50 was 454 µM.
`O=C1OC(C(O)CO)C(OCCCCC(CO[N+](=O)[O-])O[N+](=O)[O-])=C1O` (configuration not stated): the logD at 4 h in [1] came out at 0.78; in [6], 0.66. Also, in data set [2], the pKa is 7.64. In addition, the half-maximal effective concentration (EC50) with Aorta [5] is more than 100 µM; in the data set on Aorta [8] it was 0.72 µM. The IC50 with Hepatocyte [7] is 28 µM.
On to `O=C1OC(C(O)CO)C(O)=C1OCCCCCCO[N+](=O)[O-]` (configuration not stated), for which the pH-dependent lipophilicity (logD) at 4 h was 0.84 in data set [1] and -1.93 in [6]. The compound also yielded a pKa in [2] of 3.56. Moreover, the EC50 is more than 100 µM in the data set with Aorta [5] and 7.1 µM with Aorta [8]. Also, in the data set on Hepatocyte [7], the IC50 is more than 1000 µM.
For `NC(=O)c1c(COC2=C(O)C(=O)OC2C(O)CO)no[n+]1[O-]` (configuration not stated), the values for the log distribution coefficient (logD) at 4 h in [1] and in [6] were -0.99 and -1.44, respectively. In [2], this compound had a pKa of 7.07. Besides, the EC50 is more than 100 µM with Aorta [5] and 6 µM in the data set on Aorta [8]. In addition, in the data set on Hepatocyte [7], the IC50 was more than 1000 µM.
In the case of `COC1=C(O)C(=O)O[C@@H]1[C@@H](O)CO`, the logD at 4 h in data set [1] is -1.41; in data set [6] it was -1.61. The pKa in data set [2] was determined as 7.54. Further, the half-maximal inhibitory concentration (IC50) in the data set with Hepatocyte [7] is more than 1000 µM.
